Only some compounds are listed: those with a hit (about 1.9% of all), similar ones and a draw of the others.
Rin1 Abl inh = blocks binding of human Rin1 to Abl; TR-FRET Rin1/Abl binding, biochemical; inhibition, % at 7.35 µM; actives 0.4% (n = 360,000); in the data active = inhibition above about 5%, passing the limit was not always enough
Target sequence (P00519 whole entry, looked up): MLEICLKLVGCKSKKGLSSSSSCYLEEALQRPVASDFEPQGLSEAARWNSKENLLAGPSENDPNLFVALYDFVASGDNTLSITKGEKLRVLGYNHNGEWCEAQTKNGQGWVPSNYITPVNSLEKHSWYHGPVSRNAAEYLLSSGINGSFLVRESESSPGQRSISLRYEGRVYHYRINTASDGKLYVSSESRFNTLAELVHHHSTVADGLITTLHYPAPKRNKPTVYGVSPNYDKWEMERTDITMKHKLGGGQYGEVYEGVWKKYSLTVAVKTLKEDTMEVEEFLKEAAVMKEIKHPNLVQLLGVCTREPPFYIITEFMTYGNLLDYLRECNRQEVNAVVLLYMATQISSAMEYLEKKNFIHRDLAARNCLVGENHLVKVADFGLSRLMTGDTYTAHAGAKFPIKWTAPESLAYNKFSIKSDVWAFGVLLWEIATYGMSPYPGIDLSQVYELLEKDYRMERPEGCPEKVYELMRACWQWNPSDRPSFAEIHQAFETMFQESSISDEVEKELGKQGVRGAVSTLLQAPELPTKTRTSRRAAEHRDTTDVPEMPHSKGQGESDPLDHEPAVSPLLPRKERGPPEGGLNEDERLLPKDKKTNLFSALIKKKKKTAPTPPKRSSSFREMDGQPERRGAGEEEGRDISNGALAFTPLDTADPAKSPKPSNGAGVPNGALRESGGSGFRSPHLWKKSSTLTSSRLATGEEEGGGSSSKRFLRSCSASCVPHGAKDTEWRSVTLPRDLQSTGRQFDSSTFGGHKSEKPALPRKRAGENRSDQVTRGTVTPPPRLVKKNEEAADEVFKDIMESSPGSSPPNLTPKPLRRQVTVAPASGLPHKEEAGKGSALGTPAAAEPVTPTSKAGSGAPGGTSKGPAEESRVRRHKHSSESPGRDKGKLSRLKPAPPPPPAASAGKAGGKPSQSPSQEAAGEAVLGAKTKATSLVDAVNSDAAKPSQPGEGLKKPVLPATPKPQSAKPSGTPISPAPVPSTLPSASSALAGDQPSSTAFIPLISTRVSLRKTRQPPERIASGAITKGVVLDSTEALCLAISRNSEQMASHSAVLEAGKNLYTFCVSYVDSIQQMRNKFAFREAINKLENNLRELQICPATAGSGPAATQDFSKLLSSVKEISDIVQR
Target sequence (Q13671 whole entry, looked up): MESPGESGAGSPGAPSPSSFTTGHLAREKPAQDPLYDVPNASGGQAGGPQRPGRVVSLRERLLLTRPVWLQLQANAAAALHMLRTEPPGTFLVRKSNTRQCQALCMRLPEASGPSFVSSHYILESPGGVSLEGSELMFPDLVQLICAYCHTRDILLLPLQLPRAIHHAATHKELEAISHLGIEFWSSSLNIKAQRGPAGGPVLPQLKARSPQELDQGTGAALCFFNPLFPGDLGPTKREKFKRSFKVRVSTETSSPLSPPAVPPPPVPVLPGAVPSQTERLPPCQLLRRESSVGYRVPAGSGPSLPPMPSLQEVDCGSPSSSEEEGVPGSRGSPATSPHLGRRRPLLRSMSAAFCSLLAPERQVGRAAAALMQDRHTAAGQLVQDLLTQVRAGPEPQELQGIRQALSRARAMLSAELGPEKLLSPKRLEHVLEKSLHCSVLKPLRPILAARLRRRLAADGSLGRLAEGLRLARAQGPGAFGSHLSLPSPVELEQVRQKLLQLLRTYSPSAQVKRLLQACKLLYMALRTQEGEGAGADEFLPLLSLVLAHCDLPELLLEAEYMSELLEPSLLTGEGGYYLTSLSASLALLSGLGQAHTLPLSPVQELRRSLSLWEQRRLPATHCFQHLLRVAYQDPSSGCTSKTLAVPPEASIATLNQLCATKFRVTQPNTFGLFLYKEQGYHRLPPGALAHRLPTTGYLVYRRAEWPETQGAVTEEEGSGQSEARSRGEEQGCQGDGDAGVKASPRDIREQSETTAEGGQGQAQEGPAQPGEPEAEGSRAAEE
ABHD5 PLIN5 PPI = inhibitors of human ABHD5-perilipin-5 interaction | Q00G26+Q8WTS1 | AID 602281 | actives 0.78% (n = 360,000) | inhibition, % at 4 µM | Split G. princeps luciferase complementation, luminescence, 4 h;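 active = inhibition above the mean inhibition across every tested compound plus 3 SD, cut at about 22% in these data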;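 also: 0% = DMSO only wells and the 100% control is not disclosed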
Rpn11 inh = inhibitors of human proteasome Rpn11 | O00487 | human 26S proteasome, Ub4-pepOG fluorescence polarization; 20S core pre-blocked with epoxomicin | inhibition, % at 20 µM | actives 0.59% (n = 360,000) | AID 588493;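 active = inhibition at 20 µM, scaled to each plate's controls, above about 33%, limit read from the data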
NadD block = inhibitors of Staphylococcus aureus NadD; purified NadD enzyme, colorimetric absorbance read-out; inhibition, % at 20 µM; actives 0.78% (n = 360,000); in the data active = inhibition above about 26%
Xi reactivation = reactivates the inactive X chromosome in mouse fibroblasts; activation, % at 7.58 µM; XiGFP mouse fibroblasts, % GFP-positive cells imaging, 3 d; cells co-treated with 5-aza-dC sensitizer; scaled so ellipticine positive control = 100%; actives 0.055% (n = 360,000);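 active = mean normalized replicate activation at least 10% and every replicate at or above 10%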;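 also: 0% = median of on-plate neutral control wells and 100% = ellipticine 6 µM median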
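Assay system – SV40-immortalized XiGFP fibroblast cells, line 68-5-11 · Buffer or medium – DMEM supplemented with 5-aza-dC as sensitizing agent · Dosing – one concentration, pinned · Benchmarks – positive control ellipticine, 6 µM final · Times – 3 days compound exposure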
NadD conf = confirmation of Staphylococcus aureus NadD inhibitors. shares compounds with NadD block. purified S. aureus NadD, colorimetric enzyme assay. inhibition, % at 20 µM. actives 13% (n = 2,000); in the data active = inhibition mostly above about 42%, no sharp cut-off; inactive = mostly below about 42%
* = called active by the depositor; nt = not tested or not shown.

SMILES	Rin1 Abl inh	ABHD5 PLIN5 PPI	Rpn11 inh	NadD block	Xi reactivation	NadD conf
O=C(C[C@H]1CC[C@@H]2[C@H](COC[C@H](O)CN2Cc2nccs2)O1)NCc1ccccc1	nt	nt	nt	nt	0	nt
COc1cccc(S(=O)(=O)Nc2ccc3c(c2)C(=O)N(C)[C@H]2CC[C@H](CC(=O)Nc4ccc(C(C)C)cc4)O[C@@H]2CO3)c1	nt	nt	nt	nt	0	nt
C[C@@H]1CCCCO[C@@H](CN(C)S(=O)(=O)c2ccccc2)[C@H](C)CN([C@H](C)CO)C(=O)c2cc(NS(=O)(=O)c3cccs3)ccc2O1	nt	nt	nt	nt	0	nt
CCCCOc1cccc(C2/C(=C(\O)c3ccc4c(c3)OCCO4)C(=O)C(=O)N2CCN2CCOCC2)c1 (stereo unspecified)	-8	-4	-3	47*	0	46
Cc1ccc(-c2csc(NC(=O)CSc3nnc4c(n3)[nH]c3ccccc34)n2)cc1	1	1	12	58*	0	18
COc1ccc(/C=C/C(=O)C(C(N)=O)=C2SCCS2)cc1	-3	0	-6	-3	0	nt
Oc1ccc(C[C@H]2CNC(=S)N2C[C@H]2CCCN2C[C@H](Cc2ccccc2)N2C[C@H](Cc3ccc(O)cc3)N(CCc3ccccc3)C2=S)cc1	-1	13	-6	46*	0	43
COc1ccccc1NS(=O)(=O)c1cccc(-n2c(O)c(C=Nc3ccccc3C(=O)O)c3ccccc3c2=O)c1	1	1	21	31*	0	54*
Nc1nonc1-n1nnc(C(=O)N/N=C/c2c(Cl)cccc2Cl)c1CSC1=NCCS1	-2	1	4	34*	0	39
COc1cccc(-c2ccc([C@@H]3[C@H](CO)N4CCCCN(C(=O)NC(C)C)C[C@@H]34)cc2)c1	nt	nt	nt	nt	0	nt
Cc1cc(C(=O)O)ccc1-c1ccc(/C=C2\SC(=O)N(CC(=O)Nc3ccc4c(c3)OCO4)C2=O)o1	-1	-10	18	48*	1	9
Cc1ccccc1N1CC(C(=O)Nc2nnc(SCc3ccccn3)s2)CC1=O (stereo unspecified)	-1	-4	4	20	0	nt
O=C(C[C@H]1C[C@H](C(=O)N2CCCCC2)[C@@]2(CCc3ccccc3)c3[nH]c4ccc(Cl)cc4c3CCN2C1=O)NCCCn1ccnc1	-3	-7	14	31*	0	1
c1ccc(-c2ccc(CN3C[C@@H]4C(c5ccccc5)C5(c6cccnc6)CC4(C5)[C@H]3c3ccccc3)cc2)cc1 (stereo partly specified)	0	0	10	52*	0	28
COc1cccc(/C=C2/SC(=S)N(CC(=O)NNC(=O)c3ccccc3O)C2=O)c1	1	-6	8	7	0	nt
COc1cccc(=O)c2c(C)n(-c3cc(C)cc(C)c3)c(C)c12	2	-10	2	35*	nt	43
O=C(/C=C/c1ccco1)NC(=S)Nc1cccc([N+](=O)[O-])c1	2	23*	4	39*	0	18
CC1CCN(CCCNC(=O)c2ccc(CS(=O)(=O)Cc3ccccc3F)o2)CC1	4	-6	5	-2	nt	nt
NC(=O)[C@H]1CC2(CC(c3cccc(NC(=O)CC(c4ccccc4)c4ccccc4)c3)=NO2)CN1C(=O)c1ccccc1C(=O)c1ccccc1 (stereo partly specified)	-3	17	7	44*	0	30
Cc1csc(N=Cc2ccc([N+](=O)[O-])o2)n1	3	-4	-12	36*	0	22
NC(=O)/C(=N\OC(=O)c1ccco1)c1nc(-c2ccc(Br)cc2)cs1	-1	-6	1	30*	nt	49*
CC(C)[C@H]1C(=O)N[C@@H](c2ccc3c(c2)OCO3)CC=CC[C@@H](C)Oc2ccccc2C(=O)N1C (mixture of isomers)	nt	nt	nt	nt	0	nt
CC(=O)OCC1OC(n2c3c(cc(C#N)c2=S)CCCC3)C(OC(C)=O)C(OC(C)=O)C1OC(C)=O (stereo unspecified)	2	-3	7	-2	0	nt
COc1ccccc1CNC(=O)C[C@H]1C[C@H]2c3cc(NC(=O)CC4CC4)ccc3O[C@H]2[C@@H](CO)O1	nt	nt	nt	nt	0	nt
CC1(C)Cc2c(C#N)c(N3CCN(C(=O)c4ccccc4Cl)CC3)nc(-c3ccco3)c2CS1	0	29*	26	34*	nt	1
SMILES	Rin1 Abl inh	ABHD5 PLIN5 PPI	Rpn11 inh	NadD block	Xi reactivation	NadD conf
CCOC(=O)N1CCN(C(=O)CSc2cc(C)nc3c(-c4ccccc4OC)c(C)nn23)CC1	-1	-1	3	0	nt	nt
O=C1OC(c2ccc3ccccc3c2O)(c2ccc3ccccc3c2O)c2ccccc21	-2	-6	-5	41*	0	82*
CCCN(C)C[C@@H]1Oc2cc(C#C[C@@H](C)O)ccc2S(=O)(=O)N([C@H](C)CO)C[C@@H]1C	nt	nt	nt	nt	-1	nt
C[C@@H](NC(=O)[C@H]1[C@H](CO)[C@H]2Cn3c(ccc(-c4cccc(F)c4)c3=O)[C@H]2N1C)c1ccccc1	nt	nt	nt	nt	0	nt
N[C@H]1CC[C@H](CCn2cc(C3CC3)nn2)O[C@@H]1CO	nt	nt	nt	nt	0	nt
Cc1cccc(NC(=O)c2nc[nH]c2C(=O)Nc2ccccc2[N+](=O)[O-])c1	-2	2	6	31*	0	3
COc1ccc(/C=C2/SC(=O)N(CCC(=O)Nc3ccc(S(=O)(=O)Nc4nccs4)cc3)C2=O)cc1	0	3	-4	69*	1	49*
COc1cc(/C=C2\SC(=O)N(c3cccc(Cl)c3)C2=O)cc([N+](=O)[O-])c1O	1	-10	-29	26*	0	-1
CO[C@@H]1CN(C)C(=O)c2cc(NS(C)(=O)=O)ccc2OC[C@H](C)N(Cc2ccccn2)C[C@@H]1C	nt	nt	nt	nt	0	nt
Cc1ccc(N=N/C(=C\O)C(=O)c2ccncc2)cc1	0	-6	6	1	nt	nt
COc1cc(/C=N/NC(=O)c2nnn(-c3nonc3N)c2-c2cccs2)ccc1O	-1	14	-8	-5	0	nt
COc1ccc(-n2c(SCC(=O)Nc3ccccc3)nnc2-c2ccc(NS(=O)(=O)c3ccc(C)cc3)cc2)cc1	-3	-2	3	49*	nt	44
O=C1NN(c2ccccc2)C(=O)/C1=C/c1ccc(-c2ccc(C(=O)O)cc2)o1	0	3	10	8	0	nt
Cc1ccc(C(=O)OCC(=O)Nc2sc3c(c2C#N)CCCC3)cc1NC(=O)c1ccco1	1	2	20	59*	nt	17
O=c1[nH]c(CN2CCc3ccccc32)nc2scc(-c3cccs3)c12	-1	0	35	42*	nt	14
Cc1ccc(-c2ccc(C3[C@@H]4CN(Cc5cccc(F)c5)C[C@H]3N4)cc2)cc1 (stereo partly specified)	nt	nt	nt	nt	0	nt
O=C1CC(c2ccco2)Cc2nc(Nc3nc(-c4ccccc4)c4ccccc4n3)ncc21 (stereo unspecified)	1	11	4	57*	nt	32

Compound activity: PubChem, several laboratories
